Test results published in ChEMBL document CHEMBL1157613, “Salicylic acid based small molecule inhibitor for the oncogenic Src homology-2 domain containing protein tyrosine phosphatase-2 (SHP2)” (J Med Chem, 2010).
Active and inactive are the calls of the source. The calls are words filed in the database; no cut-off is given here.

What was measured:
[1] = target: T1, Tyrosine-protein phosphatase non-receptor type 11 (Homo sapiens, UniProt Q06124); assay: Inhibition of SHP2 […] expressed in Escherichia coli BL21 (DE3) assessed as inhibition of p-nitrophenyl phosphate hydrolysis at pH 7 by spectrophotometry
T1 sequence (Q06124 whole entry): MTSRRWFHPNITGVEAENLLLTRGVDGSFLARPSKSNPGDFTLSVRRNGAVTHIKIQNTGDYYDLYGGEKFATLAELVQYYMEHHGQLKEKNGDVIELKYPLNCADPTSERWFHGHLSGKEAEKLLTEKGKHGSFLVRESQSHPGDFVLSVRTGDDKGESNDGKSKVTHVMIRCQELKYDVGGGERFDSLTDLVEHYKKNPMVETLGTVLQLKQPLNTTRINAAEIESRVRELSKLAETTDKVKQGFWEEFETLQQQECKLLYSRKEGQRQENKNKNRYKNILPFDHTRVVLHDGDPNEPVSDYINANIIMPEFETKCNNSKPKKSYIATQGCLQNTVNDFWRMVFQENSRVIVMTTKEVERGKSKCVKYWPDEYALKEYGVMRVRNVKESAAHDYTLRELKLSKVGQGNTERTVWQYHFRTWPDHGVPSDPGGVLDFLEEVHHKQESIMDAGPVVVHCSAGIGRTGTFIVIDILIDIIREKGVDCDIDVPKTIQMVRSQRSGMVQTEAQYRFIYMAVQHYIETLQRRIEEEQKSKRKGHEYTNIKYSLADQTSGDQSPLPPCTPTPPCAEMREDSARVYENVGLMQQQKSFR

[2] = target: T2, Tyrosine-protein phosphatase non-receptor type 11 (Homo sapiens) (UniProt Q06124); assay: Inhibition of SHP2-dependent ERK1/2 activation in EGF-stimulated HEK293 cells assessed as phosphorylated ERK1/2 level at 20 uM treated for 3 hrs before EGF challenge measured after 60 mins of EGF stimulation by immunoblot analysis; assay type: cell-based
T2 sequence (whole entry): T1 sequence (Q06124 whole entry)
Method in brief: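 HEK293 cells in DMEM with 10% FCS, 4 × 10^5 per well, grown 24 h. They were serum-deprived 16 h, given vehicle or compound at 0-20 μM for 3 h, then stimulated with EGF 2 ng/mL for 60 min. Lysates (30 μg) were run on 10% SDS-PAGE and immunoblotted for phospho-ERK1/2, normalised to total ERK1/2.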

Work on `Cn1c(-c2ccccc2)c(-c2cn(CC(=O)NC3c4ccccc4-c4ccccc43)nn2)c2cc(C(=O)O)c(O)cc21` yielded an IC50 [1] of 10.4 µM.

Work on `C#Cc1c(-c2ccccc2)n(C)c2cc(O)c(C(=O)O)cc12` yielded an IC50 [1] of 212 µM.

`Cn1c(-c2ccccc2)c(-c2cn(CC(=O)Nc3nc4ccccc4s3)nn2)c2cc(C(=O)O)c(O)cc21` gave an IC50 [1] of 9.1 µM.

`Cn1c(-c2ccccc2)c(-c2cn(CCCCC(=O)N3c4ccccc4Sc4ccccc43)nn2)c2cc(C(=O)O)c(O)cc21` was tested, and the IC50 [1] was 8 µM.

`Cn1c(-c2ccccc2)c(-c2cn(CC(=O)Nc3ccc(N4CCOCC4)cc3)nn2)c2cc(C(=O)O)c(O)cc21` was tested, and the IC50 [1] was 7.8 µM.

Work on `Cn1c(-c2ccccc2)c(-c2cn(CC(=O)Nc3ccc(-c4ccccc4)cc3)nn2)c2cc(C(=O)O)c(O)cc21` yielded an IC50 [1] of 9.3 µM.

`Cn1c(-c2ccccc2)c(-c2cn(CCC(=O)Nc3ccccc3)nn2)c2cc(C(=O)O)c(O)cc21` was tested, and the IC50 [1] was 86 µM and the inhibition [2] was “inactive”.

`Cn1c(-c2ccccc2)c(-c2cn(CCCC(=O)Nc3ccc(-c4ccccc4)cc3)nn2)c2cc(C(=O)O)c(O)cc21` was tested, and the IC50 [1] was 12 µM.
